Screening results deposited in PubChem by several laboratories.
This is a sample that favours compounds with a hit; in the whole collection about 3.2% have one here.
DAX1 inh-1: inhibitors of human orphan nuclear receptor DAX1 (NR0B1); AID 504766; inhibition, % at 6.75 µM; 340,000 tested, 0.99% active; HEK293 Gal4-DAX1 luciferase reporter, luminescence;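 active means inhibition above the mean over all tested compounds plus 3 SD, cut at about 4.2% in these data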;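 further: 0% = DAX1-transfected cells with DMSO and 100% = empty-vector control cells with DMSO; inhibition shows as a rise in luminescence from relieved DAX1 repression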
Target sequence (P51843 207-470 limits assumed): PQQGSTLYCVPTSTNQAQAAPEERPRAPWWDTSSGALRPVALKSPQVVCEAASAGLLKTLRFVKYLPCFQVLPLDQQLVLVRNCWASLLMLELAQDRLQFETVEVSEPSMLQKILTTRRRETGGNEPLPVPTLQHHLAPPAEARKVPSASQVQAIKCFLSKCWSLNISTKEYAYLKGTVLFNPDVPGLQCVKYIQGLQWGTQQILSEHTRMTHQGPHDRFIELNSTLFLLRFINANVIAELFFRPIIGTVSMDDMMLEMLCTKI
NR2E3 ag-1: agonists of human nuclear receptor NR2E3. 320,000 tested, 0.12% active. Q9Y5X4. inhibition of corepressor binding, % at 4.78 µM. AID 2300. GST-NR2E3/biotin-RetCOR TR-FRET, 1536-well;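 active means percent inhibition above the cutoff of mean plus 3 SD of all tested compounds, set per screening campaign, cut at about 20% in these data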;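 further: 0% = DMSO wells and 100% = biotin wells as full block of FRET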
Target sequence (Q9Y5X4 whole entry, looked up): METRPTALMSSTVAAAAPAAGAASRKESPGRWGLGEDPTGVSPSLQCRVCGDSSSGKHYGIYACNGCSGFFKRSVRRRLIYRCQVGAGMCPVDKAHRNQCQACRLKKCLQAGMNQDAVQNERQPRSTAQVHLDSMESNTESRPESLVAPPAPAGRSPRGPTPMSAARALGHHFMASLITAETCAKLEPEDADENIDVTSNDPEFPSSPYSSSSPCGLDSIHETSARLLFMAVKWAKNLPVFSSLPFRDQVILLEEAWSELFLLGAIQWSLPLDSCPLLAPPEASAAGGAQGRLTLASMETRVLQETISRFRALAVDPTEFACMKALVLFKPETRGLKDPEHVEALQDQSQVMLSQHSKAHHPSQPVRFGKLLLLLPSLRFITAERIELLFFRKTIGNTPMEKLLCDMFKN
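System: GST-tagged NR2E3 plus biotinylated RetCOR corepressor; Amount: 1.35 nM GST-tagged NR2E3 final; Dosing: single nominal compound dose of 4.8 µM; Schedule: 5 h incubation at 4 °C; Technique: TR-FRET with europium anti-GST and streptavidin-D2, 340 nm excitation; Controls: biotin wells as high control, 0.6% DMSO wells as low control.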
NR2E3 ag-2: agonists of human NR2E3 nuclear receptor; 360,000 tested, 0.35% active; inhibition of corepressor binding, % at 3.98 µM; CHO-S Gal4-NCOR/VP16-NR2E3 two-hybrid, luciferase; Q9Y5X4;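 active means inhibition above the mean of all tested compounds plus 3 SD, cut at about 70% in these data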;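 further: 0% = DMSO with NR2E3 transfected cells and 100% = cells lacking NR2E3 construct; higher means lower luciferase signal from less NR2E3 corepressor binding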
DAX1 inh-2: blocks DAX1 repression of SF-1 activated StAR promoter | HEK293T StAR-luciferase reporter, SF-1/DAX-1 repression relief | inhibition, % at 6.8 µM | 370,000 tested, 1.1% active | AID 652010;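 active means inhibition above the mean over all tested compounds plus 3 SD, cut at about 3.6% in these data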;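 further: 0% = DAX-1 cells with DMSO and 100% = cells lacking DAX-1 with DMSO; higher inhibition means more luminescence from relief of DAX-1 repression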
JMJD2C inh: human JMJD2C demethylase inhibition; AID 2099; Q9H3R0; GST-JMJD2C(1-420) H3K9me3 demethylation, DELFIA europium; 330,000 tested, 0.069% active; inhibition, % at 2.35 µM;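 active means more than half of a compound's replicate wells show inhibition beyond 50%, single wells judged on their own value; inconclusive means some, but no more than half, of replicates pass 50% inhibition; inactive means no replicate passes 50% inhibition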;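 further: signal counts dimethyl H3K9 product captured on neutravidin plate; 0% = median of DMSO wells and 100% = 0.3 times that DMSO median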
SMARCA2 activ: SMARCA2 function activation, primary screen; MG213 cells, MMTV-luciferase reporter, dexamethasone, overnight; activation, % at 9.1 µM; 370,000 tested, 1% active; AID 652017; in the data active means activation above about 7.8%;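 further: 0% = vehicle wells and 100% = reference activator wells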
NR2E3 agonist cf: confirmation of human NR2E3 nuclear receptor agonists; shares compounds with NR2E3 ag-1; cell-free NR2E3 corepressor release, TR-FRET, 5 h; 360 tested, 39% active; activation (reported as inhibition), % at 3.98 µM; in the data active means activation above about 20%
PPARg-NCOR2 ctr: PPARg-NCOR2 interaction agonism, NR2E3 counter-screen; TR-FRET PPARg-NCOR2 coregulator interaction, biochemical; shares compounds with NR2E3 ag-1; 360 tested, 45% active; inhibition, % at 3.98 µM; in the data active means inhibition above about 20%;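 further: 0% = DMSO vehicle and 100% = wells without protein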
An asterisk follows results filed as active; ? = inconclusive; / = no result shown.

SMILES	DAX1 inh-1	NR2E3 ag-1	NR2E3 ag-2	DAX1 inh-2	JMJD2C inh	SMARCA2 activ	NR2E3 agonist cf	PPARg-NCOR2 ctr
CCOc1ccc(N(CC(=O)Nc2c(C)n(C)n(-c3ccccc3)c2=O)S(=O)(=O)c2ccc(C(C)(C)C)cc2)cc1	/	/	/	-1.4	/	0.3	/	/
NC(=O)[C@@H]1CCCN1C(=O)c1ccc2nc(Cc3ccccc3F)oc2c1	1.9	-4.3	-24.7	0.5	-1.4	6.6	/	/
COc1cccc(NC(=O)C2CCCN2C(=O)NCc2ccccc2OC)c1 (stereo not given)	/	/	/	0.0	/	-4.5	/	/
CCNC(=S)Nc1nc2c(cc1C(=O)OCC)CCCC2	2.8	21.3*	-15.5	0.1	0.1	0.7	26.7*	19.9*
COc1ccc(C2Nc3ccccc3C(=O)N2NC(C)=O)cc1OC (stereo not given)	2.0	5.0	-8.8	0.7	4.3	2.3	/	/
CN1OC[C@@H]2CN[C@H](c3cccc(-c4cc(Cl)cc(Cl)c4)c3)C[C@@H]21	0.1	/	-23.1	0.4	/	3.3	/	/
CCOc1cccc(C2C(C(=O)c3ccc(C)o3)=C(O)C(=O)N2Cc2ccncc2)c1 (stereo not given)	-0.2	26.3*	-14.0	0.1	8.4	-0.8	2.2	9.0
Cc1nc2ccccc2nc1SCC(=O)N1CCC(C)CC1	-3.1	22.2*	15.1	-1.9	0.5	-4.8	12.9	16.4
CC(C)(C)C(=O)CSc1nc2c(c(-c3cccs3)c1C#N)CCC2	-1.6	21.1*	-28.0	-0.6	-4.5	-1.9	5.4	18.1
O=C(Nc1ccccc1)c1cnc[nH]1	0.3	0.0	-31.8	0.1	0.0	1.7	/	/
COc1ccc(-n2c(Cc3cccs3)nnc2SCC(=O)Nc2ccc(OCc3ccccc3)cc2)cc1	/	/	/	-2.8	/	-6.5	/	/
N#CC(=C=[N-])C1=C(C#N)C(c2ccccc2F)C([n+]2ccccc2)C(O)(C2CC2)N1 (stereo not given)	-0.1	28.7*	-13.9	1.4	13.4	1.8	-6.8	2.6
CCOc1cccc(C2C(C(=O)c3ccc(C)o3)=C(O)C(=O)N2CCCn2ccnc2)c1 (stereo not given)	-0.5	24.4*	-9.5	1.5	-31.4	-0.7	28.7*	27.7*
Cc1cccc(C)c1NC(=O)COc1ccccc1C(=O)Nc1ccc(Br)cn1	-1.1	43.6*	-30.2	0.3	2.2	-1.7	41.6*	48.8*
O=C(OCC(=O)N1CCN(S(=O)(=O)c2ccccc2)CC1)c1ccc([N+](=O)[O-])o1	-0.4	-3.9	4.5	0.2	1.7	0.8	/	/
CCOC(=O)C1=NOC(C(=O)Nc2cc(C)cc(C)c2)(C(=O)C2CC2)C1 (stereo not given)	/	/	/	0.8	/	-2.0	/	/
O=c1c2oc3ccccc3c2[nH]c(=S)n1-c1ccccc1	-0.3	49.6*	-6.2	-0.1	-3.1	-0.8	45.0*	45.3*
C=C(O[C@H]1[C@H](O)CC=C(C(=O)O)[C@@H]1O)C(=O)O	/	/	/	0.3	/	0.2	/	/
COc1cccc(C2/C(=C(/O)c3ccc4c(c3)OCO4)C(=O)C(=O)N2CCN2CCOCC2)c1 (stereo not given)	0.4	29.6*	-11.4	2.3	-4.1	-0.7	29.0*	27.1*
COc1ccc(NC(=O)CCNS(=O)(=O)c2cc(Br)ccc2Br)cc1S(N)(=O)=O	1.9	23.4*	11.8	0.0	-22.4	-2.7	-8.0	-6.9
COC(=O)c1cc(C)nc2c1C(=O)C(=O)C=C2N1CCOCC1	-6.6	38.4*	19.8	-2.3	10.6	-8.2	43.4*	57.1*
CC1=NN(c2ccc(C)c(C)c2)C(=O)C1C(c1cccc(O)c1)C1C(=O)N(c2ccc(C)c(C)c2)N=C1C (stereo not given)	-0.4	21.1*	27.9	-0.6	13.1	-3.1	-4.0	5.9
Cc1ccc(O)c(N=Cc2sc3ccccc3c2Cl)c1	0.6	-0.3	-38.6	0.2	6.7	-2.6	/	/
O=c1oc2c(O)c(O)cc3c(=O)oc4c(O)c(O)cc1c4c23	-0.6	37.6*	-14.0	/	/	/	33.9*	/
CCN(CC)c1ccc2c(-c3ccc(S(=O)(=O)O)cc3S(=O)(=O)[O-])c3ccc(=[N+](CC)CC)cc-3oc2c1	0.3	46.2*	5.4	/	4.5	/	41.0*	48.5*
SMILES	DAX1 inh-1	NR2E3 ag-1	NR2E3 ag-2	DAX1 inh-2	JMJD2C inh	SMARCA2 activ	NR2E3 agonist cf	PPARg-NCOR2 ctr
O=C(NCCN1CCC(Cc2ccccc2)CC1)C1CCCN(S(=O)(=O)c2ccc(Br)s2)C1 (stereo not given)	/	/	/	-2.7	/	-6.4	/	/
Brc1cc(Br)c2ncnc(N3CCCCC3)c2c1	1.6	33.8*	-15.6	-0.4	-13.5	-0.2	34.1*	29.2*
CC(COc1ccc(Br)cc1)CN1CCC(C(O)(c2ccccc2)c2ccccc2)CC1 (stereo not given)	/	/	/	0.0	/	-5.3	/	/
CC1CCCN(C(=O)CSc2cnc3ccccc3n2)C1 (stereo not given)	2.6	48.3*	-56.2	2.2	-18.5	2.1	14.0	11.2
CN(C)CCN1C(=O)C(O)=C(C(=O)c2cc3ccccc3o2)C1c1cccc(Br)c1 (stereo not given)	1.6	36.0*	-3.0	1.1	12.0	1.9	35.9*	33.9*
COc1ccc(-n2c(SCC(=O)Nc3ccc4c(c3)OCO4)nc3sc4c(c3c2=O)CCCC4)cc1	/	/	/	-0.2	/	-5.3	/	/
O=C(C1=C(O)C(=O)N(CCN2CCOCC2)C1c1ccc(F)cc1)c1cc2ccccc2o1 (stereo not given)	0.3	27.4*	-3.1	-0.5	-4.2	0.2	31.4*	32.2*
O=C(CSc1nnc(-c2ccccc2)o1)Nc1ccccc1F	-6.2	0.2	-169.6	2.0	-6.4	1.3	/	/
CCOc1ccc2nc(N3C(=O)CNC3=S)sc2c1	5.3*	1.3	-78.4	1.9	0.2	2.2	/	/
Cc1ccc(-n2c(=S)[nH]c3c(oc4ccccc43)c2=O)cc1	-0.4	20.3*	-41.3	0.8	7.1	0.5	42.8*	33.6*
CN[C@H]1C[C@H]2c3[nH]c4cccc(-c5cccc(C)c5)c4c3CCN2C(=O)[C@H]1[C@H](C)O	/	/	/	0.2	/	-3.5	/	/
O=C(CSc1ccccc1)Nc1cc(S(=O)(=O)N2CCOCC2)ccc1N1CCOCC1	4.3*	-0.1	-1.8	-0.2	0.6	-2.3	/	/
C/C=C/C(=O)N1CCc2cc(S(=O)(=O)N(C)Cc3ccco3)ccc21	/	/	/	-1.4	/	-3.7	/	/
CCC(c1c[nH]c2ccccc12)c1cn(C)c2ccccc12 (stereo not given)	/	/	/	-0.3	/	-4.6	/	/
COc1ccc(Cl)cc1Nc1nc(N)c2ccccc2n1	0.5	-0.2	-25.1	-0.1	-7.5	-1.7	/	/
O=S(=O)(NCc1cn(Cc2ccccc2)nn1)c1ccccc1Br	/	/	/	0.2	/	-4.0	/	/
